Data: ChEMBL document CHEMBL4346672, “Antimicrobial and KPC/AmpC inhibitory activity of functionalized benzosiloxaboroles” (Eur J Med Chem, 2019)
Converted amounts (≈) assume the structure as drawn. The source made the active and inactive calls. The rule behind the calls is not given here.

Assays:
Escherichia coli = experiment: Antibacterial activity against Escherichia coli ATCC 25922 assessed as fold reduction of MIC in presence of efflux pump inhibitor PAbetaN incubated for 18 hrs by CLSI broth microdilution method; assay type: functional
Summary of the method: (§1)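 MICs determined with and without PAβN at 50 mg/L in Mueller-Hinton broth containing 1 mM MgSO₄. 2-fold serial dilutions per CLSI. Fold change taken from the paired MICs after 35 °C, 18 h.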

Saccharomyces cerevisiae = experiment: Antifungal activity against Saccharomyces cerevisiae ATCC 9763 assessed as decrease in fungal cell growth at 0.78 to 12.5 mg/L incubated for 24 hrs by CLSI broth dilution method; assay type: functional; details: ATCC 9763, 24 h
Summary of the method: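 Yeast strain subcultured on Sabouraud dextrose agar for 24–48 h at 30 °C before testing. Compounds dissolved in DMSO.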

Acinetobacter baumannii = experiment: Antibacterial activity against Acinetobacter baumannii ATCC 19606 assessed as fold reduction of MIC in presence of efflux pump inhibitor PAbetaN incubated for 18 hrs by broth microdilution method; assay type: functional; summary of the method: as §1
[1] = test system: Staphylococcus epidermidis; experiment: Antibacterial activity against Staphylococcus epidermidis ATCC 12228 measured after 18 hrs by CLSI broth dilution method; assay type: functional; details: ATCC 12228, 18 h
Summary of the method: (§2)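 Broth MIC in Mueller-Hinton II broth following CLSI, compounds dissolved in DMSO. Strains subcultured twice on tryptic soy agar before testing. Growth read after 35 °C, 18 h.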

Klebsiella pneumoniae [2] = details: ATCC 13883
Proteus mirabilis = experiment: Antibacterial activity against Proteus mirabilis ATCC 12453 assessed as fold reduction of MIC in presence of efflux pump inhibitor PAbetaN incubated for 18 hrs by broth microdilution method; assay type: functional; summary of the method: as §1
Enterococcus faecalis = experiment: Antibacterial activity against Enterococcus faecalis ATCC 29212 measured after 18 hrs by CLSI broth dilution method; assay type: functional; details: ATCC 29212, 18 h; summary of the method: as §2
Candida parapsilosis = experiment: Antifungal activity against Candida parapsilosis ATCC 22019 assessed as diameter of zone inhibition incubated for 24 hrs by CLSI disc diffusion method; assay type: functional
Summary of the method: (§3)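 Yeast disc diffusion on Mueller-Hinton agar supplemented with 2% glucose and 0.5 mg/L methylene blue. Compounds in DMSO. Yeasts subcultured on Sabouraud dextrose agar before testing. Zones read after 35 °C, 24 h.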

Candida tropicalis = experiment: Antifungal activity against Candida tropicalis IBA 171 assessed as diameter of zone inhibition incubated for 24 hrs by CLSI disc diffusion method; assay type: functional; summary of the method: as §3
[3] = test system: Meyerozyma guilliermondii; experiment: Antifungal activity against Candida guilliermondii IBA 155 assessed as decrease in fungal cell growth at 0.78 to 12.5 mg/L incubated for 24 hrs by CLSI broth dilution method; assay type: functional; details: IBA 155, 24 h
Summary of the method: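 Yeast broth dilution in RPMI 1640 with 2% glucose, compounds in DMSO. Yeasts pre-grown on Sabouraud dextrose agar. Growth read after 35 °C, 24 h.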

Serratia marcescens [4] = details: ATCC 13880
Pseudomonas aeruginosa = experiment: Antibacterial activity against Pseudomonas aeruginosa ATCC 27853 measured after 18 hrs by CLSI broth dilution method; assay type: functional; details: ATCC 27853, 18 h; summary of the method: as §2
Klebsiella pneumoniae [5] = experiment: Antibacterial activity against Klebsiella pneumoniae ATCC 13883 assessed as fold reduction of MIC in presence of efflux pump inhibitor PAbetaN incubated for 18 hrs by broth microdilution method; assay type: functional; summary of the method: as §1
[6] = test system: Staphylococcus epidermidis; experiment: Antibacterial activity against Staphylococcus epidermidis ATCC 12228 assessed as diameter of zone inhibition measured after 18 hrs by CLSI disc diffusion method; assay type: functional
Summary of the method: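 Disc diffusion on Mueller-Hinton II agar. Compounds dissolved in DMSO. Strains stored at -80 °C and subcultured twice on tryptic soy agar before testing. Inhibition zones read after 35 °C, 18 h.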

Staphylococcus aureus = experiment: Bactericidal activity against Staphylococcus aureus ATCC 6538P measured after 18 hrs by CLSI broth dilution method; assay type: functional
Summary of the method: (§4)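 Strains stored at -80 °C and subcultured twice on tryptic soy agar before testing. Compounds dissolved in DMSO. […] MBC then determined per CLSI recommendations.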

Klebsiella pneumoniae [7] = experiment: Antibacterial activity against Klebsiella pneumoniae ATCC 13883 measured after 18 hrs by CLSI broth dilution method; assay type: functional; details: ATCC 13883, 18 h; summary of the method: as §2
Burkholderia cepacia = experiment: Antibacterial activity against Burkholderia cepacia ATCC 25416 measured after 18 hrs by CLSI broth dilution method; assay type: functional; details: ATCC 25416, 18 h; summary of the method: as §2
Serratia marcescens [8] = experiment: Antibacterial activity against Serratia marcescens ATCC 13880 assessed as fold reduction of MIC in presence of efflux pump inhibitor PAbetaN incubated for 18 hrs by broth microdilution method; assay type: functional; summary of the method: as §1
[9] = test system: Staphylococcus epidermidis; experiment: Bactericidal activity against Staphylococcus epidermidis ATCC 12228 measured after 18 hrs by CLSI broth dilution method; assay type: functional; details: ATCC 12228, 18 h; summary of the method: as §4

| MIC (Saccharomyces cerevisiae) | MIC [1] | MIC (Enterococcus faecalis) | MIC [3] | MIC (Pseudomonas aeruginosa) | MIC (Klebsiella pneumoniae [7]) | MIC (Burkholderia cepacia) | SMILES | fold change (FC) (Escherichia coli) | fold change (FC) (Acinetobacter baumannii) | DIZ (Klebsiella pneumoniae [2]) | fold change (FC) (Proteus mirabilis) | diameter of the inhibition zone (DIZ) (Candida parapsilosis) | diameter of the inhibition zone (DIZ) (Candida tropicalis) | DIZ (Serratia marcescens [4]) | fold change (FC) (Klebsiella pneumoniae [5]) | diameter of the inhibition zone (DIZ) [6] | MBC (Staphylococcus aureus) | fold change (FC) (Serratia marcescens [8]) | MBC [9] |
| --- | --- | --- | --- | --- | --- | --- | --- | --- | --- | --- | --- | --- | --- | --- | --- | --- | --- | --- | --- |
| 200 µg/mL (≈ 893 µM) | 50 µg/mL (≈ 223 µM) | 400 µg/mL (≈ 1790 µM) | > 400 µg/mL | > 400 µg/mL | > 400 µg/mL | > 400 µg/mL | C[Si]1(C)OB(O)c2cc(C=O)cc(F)c21 | 16 | 4 | inactive | 4 | inactive | inactive | inactive | 8 | 31 mm | 100 µg/mL (≈ 446 µM) | 8 | 200 µg/mL (≈ 893 µM) |
| 400 µg/mL (≈ 1640 µM) | 200 µg/mL (≈ 819 µM) | > 400 µg/mL | > 400 µg/mL | > 400 µg/mL | > 400 µg/mL | > 400 µg/mL | C[Si]1(C)OB(O)c2cc(F)c(CO)c(F)c21 | 4 | 2 | inactive | 4 | inactive | inactive | inactive | 2 | 19 mm | – | 4 | – |
| 1.56 µg/mL (≈ 7.97 µM) | 50 µg/mL (≈ 255 µM) | 200 µg/mL (≈ 1020 µM) | 25 µg/mL (≈ 128 µM) | > 400 µg/mL | > 400 µg/mL | > 400 µg/mL | C[Si]1(C)OB(O)c2ccc(F)cc21 | 16 | 4 | inactive | 2 | 11 mm | 11 mm | inactive | 8 | 26 mm | 400 µg/mL (≈ 2040 µM) | 8 | – |
| 100 µg/mL (≈ 413 µM) | 100 µg/mL (≈ 413 µM) | 400 µg/mL (≈ 1650 µM) | 400 µg/mL (≈ 1650 µM) | > 400 µg/mL | > 400 µg/mL | > 400 µg/mL | C[Si]1(C)OB(O)c2c(C=O)cc(F)c(F)c21 | 64 | 2 | inactive | 2 | inactive | 11 mm | inactive | 32 | 28 mm | 100 µg/mL (≈ 413 µM) | 2 | 400 µg/mL (≈ 1650 µM) |
| > 400 µg/mL | 50 µg/mL (≈ 223 µM) | 400 µg/mL (≈ 1790 µM) | > 400 µg/mL | > 400 µg/mL | > 400 µg/mL | > 400 µg/mL | C[Si]1(C)OB(O)c2ccc(C=O)c(F)c21 | 16 | 4 | inactive | 4 | inactive | inactive | inactive | 4 | 27 mm | 100 µg/mL (≈ 446 µM) | 16 | 100 µg/mL (≈ 446 µM) |
| 3.12 µg/mL (≈ 14.6 µM) | 50 µg/mL (≈ 234 µM) | 400 µg/mL (≈ 1870 µM) | 6.25 µg/mL (≈ 29.2 µM) | > 400 µg/mL | > 400 µg/mL | > 400 µg/mL | C[Si]1(C)OB(O)c2cc(F)c(F)cc21 | 32 | 8 | inactive | 2 | 18 mm | 13 mm | inactive | 4 | 28 mm | – | 4 | – |
| 400 µg/mL (≈ 1670 µM) | 50 µg/mL (≈ 208 µM) | 400 µg/mL (≈ 1670 µM) | 400 µg/mL (≈ 1670 µM) | > 400 µg/mL | > 400 µg/mL | > 400 µg/mL | C[Si]1(C)OB(O)c2cc(B(O)O)cc(F)c21 | 8 | 4 | inactive | 4 | inactive | inactive | inactive | 8 | 29 mm | 400 µg/mL (≈ 1670 µM) | 2 | 400 µg/mL (≈ 1670 µM) |
| 50 µg/mL (≈ 207 µM) | 100 µg/mL (≈ 413 µM) | 400 µg/mL (≈ 1650 µM) | 200 µg/mL (≈ 826 µM) | > 400 µg/mL | > 400 µg/mL | > 400 µg/mL | C[Si]1(C)OB(O)c2cc(F)c(C=O)c(F)c21 | 4 | 4 | inactive | 2 | inactive | inactive | inactive | 4 | 22 mm | – | 4 | – |
| 200 µg/mL (≈ 813 µM) | 25 µg/mL (≈ 102 µM) | 50 µg/mL (≈ 203 µM) | 200 µg/mL (≈ 813 µM) | > 400 µg/mL | > 400 µg/mL | > 400 µg/mL | C[Si]1(C)OB(O)c2ccc(C(F)(F)F)cc21 | 16 | 16 | inactive | 2 | 12 mm | 13 mm | inactive | 16 | 20 mm | 100 µg/mL (≈ 406 µM) | 2 | 50 µg/mL (≈ 203 µM) |
| 6.25 µg/mL (≈ 31.9 µM) | 25 µg/mL (≈ 128 µM) | 200 µg/mL (≈ 1020 µM) | 12.5 µg/mL (≈ 63.8 µM) | > 400 µg/mL | > 400 µg/mL | > 400 µg/mL | C[Si]1(C)OB(O)c2cccc(F)c21 | 32 | 4 | inactive | 2 | 20 mm | 14 mm | inactive | 16 | 39 mm | – | 4 | – |
| 3.12 µg/mL (≈ 17.5 µM) | 50 µg/mL (≈ 281 µM) | > 200 µg/mL | 25 µg/mL (≈ 140 µM) | > 200 µg/mL | > 200 µg/mL | 200 µg/mL (≈ 1120 µM) | C[Si]1(C)OB(O)c2ccccc21 | 4 | 4 | inactive | 0 | 11 mm | inactive | inactive | 2 | 28 mm | – | 0 | – |
| 50 µg/mL (≈ 225 µM) | 200 µg/mL (≈ 901 µM) | > 400 µg/mL | > 400 µg/mL | > 400 µg/mL | > 400 µg/mL | > 400 µg/mL | C[Si]1(C)OB(O)c2cccc(B(O)O)c21 | 4 | 2 | inactive | 0 | inactive | inactive | inactive | 4 | 22 mm | – | 2 | – |
